Screening results: PubChem BioAssay, Broad Institute
T cruzi growth-1: blocks T. cruzi growth in NIH3T3 culture. T. cruzi beta-gal in NIH3T3, GalScreen luminescence, 90 h. inhibition, % at 8.34 µM. 5.9% of 77,000 active. AID 624255;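 active = mean inhibition above about 93%, with at least 55% of replicates each passing it, limit read from the data, passing the limit was not always enough; inconclusive = only one of those two conditions holds; inactive = neither condition holds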
IDH1 mut inh: blocks human IDH1 R132H reductase activity; AID 624101; O75874; inhibition, % at 10 µM; 0.18% of 70,000 active; diaphorase/resazurin fluorescence, 60 min; in the data active = inhibition above about 34%; inconclusive = no clear call, values can overlap the other calls; inactive = below about 11%
KDM4C inh: inhibitors of human demethylase GASC-1 KDM4C | GST-KDM4C 2-372, H3K9me3 peptide, LANCE TR-FRET | inhibition, % at 12.5 µM | 0.15% of 96,000 active;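 active = mean replicate inhibition above about 25%, with at least 55% of replicates also reaching it, limit read from the data, passing the limit was not always enough; inconclusive = only one of those two conditions met; inactive = neither condition met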
Target sequence (Q9H3R0 2-372 limits assumed): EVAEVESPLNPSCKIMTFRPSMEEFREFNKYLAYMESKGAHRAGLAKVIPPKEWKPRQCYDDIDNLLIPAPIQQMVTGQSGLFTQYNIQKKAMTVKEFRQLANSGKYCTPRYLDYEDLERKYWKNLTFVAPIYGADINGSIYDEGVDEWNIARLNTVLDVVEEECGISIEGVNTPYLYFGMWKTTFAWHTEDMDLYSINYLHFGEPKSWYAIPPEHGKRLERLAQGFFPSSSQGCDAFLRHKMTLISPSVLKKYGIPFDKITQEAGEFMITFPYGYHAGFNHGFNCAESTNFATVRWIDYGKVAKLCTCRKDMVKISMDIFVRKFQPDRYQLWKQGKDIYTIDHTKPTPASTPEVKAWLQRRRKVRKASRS
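System – N-terminal GST-fused human GASC-1 (KDM4C) fragment, residues 2-372 · Input – enzyme final amount 10 nM · Technique – LANCE TR-FRET, Eu antibody, ULight-streptavidin, EDTA, ex 340 nm, em 618/671 nm · Medium – HEPES buffer, pH 7.5, plus ascorbate · Incubation – enzyme reaction 30 min, then detection 60 min, both room temperature · Reagent – H3K9me3 peptide with Fe(II)/2OG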
T cruzi growth-2: inhibitors of T. cruzi proliferation | shares compounds with T cruzi growth-1 | T. cruzi beta-gal in NIH3T3, GalScreen luminescence, 90 h | inhibition, % at 8.35 µM | 72% of 5,600 active | AID 651739;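 active = mean replicate inhibition above about 95% and at least 55% of replicates individually reaching it, limit read from the data; inconclusive = only one of the two criteria is met; inactive = neither criterion is met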
T cruzi growth-3: blocks T. cruzi growth in NIH3T3 host cells; T. cruzi beta-gal in NIH3T3, GalScreen luminescence, 90 h; inhibition, % at 2.09 µM; shares compounds with T cruzi growth-1; AID 651740; 21% of 5,600 active;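 active = mean inhibition above about 95%, with at least 55% of replicates also reaching it, limit read from the data; inconclusive = meets just one of the two conditions; inactive = meets neither condition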
NIH3T3 tox: NIH/3T3 (mouse) viability loss; shares compounds with T cruzi growth-1; NIH/3T3 viability, CellTiter-Glo ATP luminescence, 90 h; cytotoxicity (signal decrease), % at 8.35 µM; 14% of 5,600 active;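 active = mean signal decrease across replicates above about 35% based on untreated-well scatter, with enough replicates individually passing, limit read from the data; inconclusive = no rule stated though some were filed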
NIH3T3 tox 2: cytotoxicity in mouse NIH/3T3 fibroblasts | inhibition, % at 24.9 µM | 56% of 5,600 active | NIH/3T3 viability, CellTiter-Glo ATP luminescence, 90 h | shares compounds with T cruzi growth-1 | AID 651744;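 active = mean loss of cell viability signal at or above a set limit, and enough replicates individually reaching it; inconclusive = meets only the mean limit or only the replicate share; inactive = meets neither condition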
Hits are given with their value; - = inactive; ? = inconclusive; . = no result shown; ! = not confirmed by another sample. The full list was thinned out, with hits kept by preference.

SMILES	T cruzi growth-1	IDH1 mut inh	KDM4C inh	T cruzi growth-2	T cruzi growth-3	NIH3T3 tox	NIH3T3 tox 2
COc1ccc(CN(C)C[C@H]2Oc3c(NC(=O)NC(C)C)cccc3C(=O)N([C@H](C)CO)C[C@H]2C)cc1	.	-	-	.	.	.	.
COc1ccc(NC(=O)Nc2ccc3c(c2)C(=O)N([C@@H](C)CO)C[C@H](C)[C@@H](CN(C)C(=O)Nc2ccccc2)O3)cc1	-	-	-	.	.	.	.
C[C@H](CO)N1C[C@H](C)[C@H](CN(C)Cc2ccc3c(c2)OCO3)Oc2ccc(NC(=O)NC3CCCCC3)cc2C1=O	100	-	-	?	97	-	51
O=C(C[C@H]1CC[C@H]2[C@@H](COC[C@H](O)CN2C(=O)Nc2ccc(C(F)(F)F)cc2)O1)NC1Cc2ccccc2C1	121	.	-	105	-	51	107
C[C@H](CO)N1C[C@H](C)[C@@H](CN(C)S(=O)(=O)c2ccc(F)cc2)Oc2ncc(C#CC3CCCCC3)cc2C1=O	-	-	-	.	.	.	.
CO[C@H]1CN(C)C(=O)c2ccc(NC(=O)Nc3ccccc3)cc2OC[C@H](C)N(C(=O)CN(C)C)C[C@@H]1C	.	.	-	.	.	.	.
C[C@@H]1CN([C@@H](C)CO)C(=O)c2cc(C3=CCCCC3)cnc2O[C@@H]1CN(C)Cc1cccc(F)c1	112	-	-	98	-	-	44
C/C=C/c1ccc([C@@H]2[C@@H](CO)N(C(C)=O)[C@H]2CN(C)C(=O)NC2CCCC2)cc1	-	.	-	.	.	.	.
O=C(c1cccc(F)c1)N1CC[C@@H]2[C@H](CO)Nc3ccc(C#Cc4cccc(F)c4)cc3[C@@H]21	-	.	-	.	.	.	.
CCC(=O)N1CC2(C1)CN(Cc1cccc(Cl)c1)[C@@H](CO)c1c2c2ccc(OC)cc2n1C	.	.	-	.	.	.	.
C[C@H]1CCCCO[C@@H](CN(C)C(=O)Nc2ccccc2)[C@@H](C)CN([C@@H](C)CO)C(=O)c2cc(NS(=O)(=O)c3ccc(Cl)cc3)ccc2O1	114	-	-	108	-	-	-
COc1ccc(CN(C)C[C@H]2OCCCC[C@@H](C)Oc3ccc(NC(=O)Nc4ccc5c(c4)OCO5)cc3C(=O)N([C@@H](C)CO)C[C@@H]2C)cc1	-	-	-	.	.	.	.
C[C@@H]1CN([C@@H](C)CO)C(=O)c2cc(NS(C)(=O)=O)ccc2O[C@@H](C)CCCCO[C@@H]1CN(C)C(=O)Nc1ccc(C(F)(F)F)cc1	.	-	-	.	.	.	.
O=C(C[C@H]1C[C@H]2c3cc(NS(=O)(=O)c4ccc(F)cc4)ccc3O[C@H]2[C@H](CO)O1)N1CCc2ccccc2C1	110	-	-	-	-	-	-
O=C(C[C@@H]1C=C[C@H](NC(=O)C2CCC2)[C@H](CO)O1)NCc1ccncc1	-	-	-	.	.	.	.
N#C[C@H]1[C@@H](c2ccc(-c3ccccc3)cc2)[C@H](CO)N1C(=O)Cc1ccccc1	104.4	.	-	110.3	-	-	31.5
O=C(Nc1ccc(F)cc1)N[C@H]1CC[C@H](CC(=O)N2CCCCC2)O[C@@H]1CO	-	-	-	.	.	.	.
Cc1ccccc1S(=O)(=O)N1CC[C@@H]2[C@H](CO)Nc3ccc(-c4cccc(F)c4)cc3[C@@H]21	105	.	-	?	109	-	104
O=C(Nc1cccc(Cl)c1)N1[C@@H]2CNC[C@H]1C2c1ccc(/C=C/c2ccccc2)cc1 (some centres not stated)	.	.	-	.	.	.	.
Cc1noc(C)c1S(=O)(=O)Nc1cccc2c1O[C@@H](CN(C)S(C)(=O)=O)[C@@H](C)CN([C@@H](C)CO)C2=O	-	.	-	.	.	.	.
C[C@@H]1CN([C@@H](C)CO)C(=O)c2cc(NC(=O)Nc3ccc(F)cc3)ccc2O[C@@H](C)CCCCO[C@@H]1CN(C)S(=O)(=O)c1ccccc1	103.2	-	-	-	-	-	-
C[C@@H]1CN([C@H](C)CO)C(=O)Cc2cc(NS(=O)(=O)c3ccc(F)cc3)ccc2O[C@@H]1CN(C)C(=O)NC1CCCCC1	-	.	-	.	.	.	.
C[C@H](NC(=O)C[C@@H]1CC[C@@H](NC(=O)CN2CCOCC2)[C@H](CO)O1)c1ccccc1	-	-	-	.	.	.	.
Cc1ccccc1CN(C)C[C@@H]1OCc2cnnn2CCCC(=O)N([C@H](C)CO)C[C@H]1C	-	-	-	.	.	.	.
CCC(=O)N1[C@@H](CO)[C@@H](c2ccc(-c3cccnc3)cc2)[C@@H]1CN(CC)C(C)=O	98	.	-	-	-	-	-
SMILES	T cruzi growth-1	IDH1 mut inh	KDM4C inh	T cruzi growth-2	T cruzi growth-3	NIH3T3 tox	NIH3T3 tox 2
Cc1sc2ncnc(SCC(=O)N3CCOCC3)c2c1-c1ccc(Cl)cc1	.	-	.	.	.	.	.
CC(=O)N(C)C[C@H]1Oc2cc(C#CC3CCCC3)ccc2S(=O)(=O)N([C@H](C)CO)C[C@@H]1C	-	.	-	.	.	.	.
C[C@@H]1CN([C@@H](C)CO)C(=O)Cc2cc(NC(=O)CCCCCC(=O)Nc3ccccc3N)ccc2O[C@H]1CN(C)Cc1ccc2c(c1)OCO2	.	-	.	.	.	.	.
CN1c2ccc(-c3ccccc3)cc2[C@H]2[C@H](CCN2C(=O)c2ccncc2)[C@H]1CO	103	.	-	107	-	-	-
O=C(c1cccc(F)c1)N1CCCCN2[C@H](C1)[C@H](c1ccc(/C=C/c3ccccc3)cc1)[C@@H]2CO	110	.	-	?	-	-	103
COc1ccc(NC(=O)N(C)C[C@@H]2OCCCC[C@H](C)Oc3ccc(N(C)C)cc3C(=O)N([C@H](C)CO)C[C@@H]2C)cc1	-	.	-	.	.	.	.
Cc1cccc(S(=O)(=O)N2C[C@@H]3[C@H](c4ccccc42)[C@@H](CO)N3CC2CCOCC2)c1	-	.	-	.	.	.	.
C[C@@H]1CCCCO[C@@H](CN(C)C)[C@@H](C)CN([C@@H](C)CO)C(=O)c2cc(NS(C)(=O)=O)ccc2O1	-	-	-	.	.	.	.
C[C@H]1CN([C@@H](C)CO)S(=O)(=O)c2ccc(/C=C/c3ccccc3)cc2O[C@H]1CN(C)CC1CC1	103.2	-	-	106.1	-	-	104.5
C[C@@H]1CN([C@H](C)CO)S(=O)(=O)c2ccc(-c3ccc(C#N)cc3)cc2O[C@@H]1CN(C)Cc1cccc(F)c1	.	-	-	.	.	.	.
Cc1cc(C(C)(C)C)c(O)c(C(C)(C)C)c1	.	-	.	.	.	.	.
C[C@H](CO)N1C[C@H](C)[C@@H](CN(C)Cc2ccc(C(=O)O)cc2)OCCCC[C@H](C)Oc2ccc(NS(=O)(=O)c3cn(C)cn3)cc2C1=O	-	.	-	.	.	.	.
CC(=O)N(C)C[C@@H]1Oc2ncc(-c3ccc(C(=O)N(C)C)cc3)cc2C(=O)N([C@@H](C)CO)C[C@@H]1C	-	-	-	.	.	.	.
C[C@H](CO)N1C[C@H](C)[C@H](CN(C)C(=O)Nc2ccc3c(c2)OCO3)Oc2ccc(NS(=O)(=O)c3cn(C)cn3)cc2CC1=O	-	-	-	.	.	.	.
